Bioassay records from PubChem.
MEX-5 binding – C. elegans MEX-5 TCR-2 RNA binding activity; Q9XUB2; MEX-5/FITC-TCR2 RNA binding, fluorescence polarization; hits give low values; activity score (negative = inhibition of binding), % at 10 µM; 300,000 compounds, 0.38% hits;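 active = inhibition past about -25% in most replicates, and total fluorescence under double the plate's negative control median, limit read from the data; inconclusive = replicates evenly split on the limit, or fluorescence at least double controls; inactive = too little inhibition in most replicates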;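 also: 0% = DMSO and -100% = 5 µM competing unlabeled TCR2 RNA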
Target sequence (Q9XUB2 whole entry, looked up): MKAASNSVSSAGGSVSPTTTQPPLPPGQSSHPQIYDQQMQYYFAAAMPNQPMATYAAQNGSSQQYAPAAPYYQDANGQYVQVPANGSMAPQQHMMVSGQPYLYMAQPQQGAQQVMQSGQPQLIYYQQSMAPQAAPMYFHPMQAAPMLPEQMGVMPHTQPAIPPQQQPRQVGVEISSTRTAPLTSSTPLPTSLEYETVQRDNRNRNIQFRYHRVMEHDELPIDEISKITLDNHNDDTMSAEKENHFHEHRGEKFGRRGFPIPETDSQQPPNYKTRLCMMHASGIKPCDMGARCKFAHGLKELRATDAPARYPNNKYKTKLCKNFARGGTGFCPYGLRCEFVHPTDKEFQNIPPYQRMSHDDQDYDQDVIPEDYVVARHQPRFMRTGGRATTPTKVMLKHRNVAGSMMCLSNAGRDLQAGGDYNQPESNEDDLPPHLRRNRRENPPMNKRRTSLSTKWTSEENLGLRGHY
RanGTP-Impb inh – inhibitors of RanGTP-importin-beta interaction, primary screen, biochemical, FRET, CFP-Ran, YFP-importin-beta, homogeneous; cell-free CFP-Ran/YFP-importin-beta FRET ratio; inhibition, % (no concentration beside the values); 300,000 compounds, 1.1% hits; AID 2216;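 active = more than half of the replicate wells show a fall in the fluorescence ratio signal beyond about 16%, limit read from the data, passing the limit was not always enough; inconclusive = exactly half of the replicate wells pass the set limit; inactive = fewer than half of replicates pass the limit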;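 also: 0% = DMSO wells and 100% = Ran loaded with GDP instead of GTP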
PKD1 inh – blocks activity of human protein kinase D1 | Q15139 | 200,000 compounds, 0.056% hits | PKD1 kinase fluorescence polarization assay | inhibition, % (test concentration not listed)
Runt-CBFb FRET – blocks binding of human RUNX1 Runt domain to CBFb; Q01196+Q13951; Cerulean-Runt/Venus-CBFb FRET ratio 530/480, 1 h; inhibition, % at 20 µM; 220,000 compounds, 0.46% hits; AID 1496;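 active = inhibition over about 50% at 20 µM in the single-dose screen, limit read from the data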;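 also: 0% = DMSO wells and 100% = excess unlabeled CBFb competitor control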
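Doses: 20 µM compound in 1% DMSO | Material: Cerulean-labeled Runt domain protein | Amount: Each fluorescent fusion protein 100 nM | Schedule: Two 1 h room-temperature incubations shielded from light | Measured by: FRET fluorescence | Evaluation: Loss of energy transfer signal | Controls: Unlabeled CBFb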
Runt-SMMHC FRET – Runt domain-CBFb-SMMHC interaction inhibition; inhibition, % at 20 µM; Q01196+Q13951; AID 1434; 220,000 compounds, 0.74% hits; Cerulean-Runt/Venus-CBFb-SMMHC FRET ratio 530/480, 1 h;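 active = mean inhibition across duplicate retests at 20 µM reaching about 50%, limit read from the data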;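 also: 0% = DMSO wells and 100% = wells with excess untagged CBFb-SMMHC; inhibitors lower the FRET ratio by blocking Runt binding to CBFb-SMMHC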
EBV gp42 block – EBV gp42 inhibition; inhibition, % (tested at 21.74 µM); Fluorescence polarization binding assay, mP read-out; Q1HVG2; 220,000 compounds, 0.42% hits; AID 1085
* hit, by the source's call; i = inactive; ? = inconclusive; · = not tested or not shown. A selection: hits, their analogues and other compounds. The true share with any hit is near 2%. Rule as the data show it, unless noted: active = inhibition above about 50%; inactive = the rest.

SMILES	MEX-5 binding	RanGTP-Impb inh	PKD1 inh	Runt-CBFb FRET	Runt-SMMHC FRET	EBV gp42 block
CC(=O)OC1N=C(c2ccccc2Cl)c2cc(Br)ccc2NC1=O (stereo not drawn)	1	4	·	0	-3	-12
COC(=O)[C@@]1(C#N)[C@@H]2C=CC(C(C)=O)=CN2[C@@H](C(N)=O)[C@@H]1c1ccc(F)cc1	-57*	4	·	-3	-122	119*
Cc1ccccc1N1C(=O)NC(=O)/C(=C\c2ccc3c(c2)CCCN3Cc2ccccc2)C1=O	1	3	30	13	7	171*
Nc1cc2nc3ccccc3nc2cc1N	?	-2	·	18	-372	179*
Cc1cc(N=Nc2ccccc2C)ccc1N	1	4	·	·	·	·
COc1ccc(CCNC(=O)c2c(N)n(CCN3CCOCC3)c3nc4ccccc4nc23)cc1OC	0	55*	-8	19	46	-9
CCCCCCn1c(N)c(C(=O)NCCN2CCOCC2)c2nc3ccccc3nc21	0	70*	-8	28	62*	3
Cn1cccc1/C=C1/C(=O)NC(=O)N(C(C)(C)C)C1=O	·	3	·	2	2	-15
CCOC(=O)c1c(C)n(Cc2ccccc2)c2ccc(OCC(O)CNC(C)(C)C)cc12 (stereo not drawn)	2	1	·	·	·	·
Cn1cccc1/C=C1\C(=O)NC(=O)N(Cc2ccccc2Cl)C1=O	·	·	-9	-3	-2	58*
COc1ccccc1NC(=O)c1cn(CCC#N)nc1-c1cccc(Cl)c1	2	-1	·	·	·	·
CCC1=Nc2cc(C(=O)N3CCC4(CC3)OCCO4)ccc2Sc2ccc(Br)cc21	3	3	·	·	·	·
CN1C(=O)c2ccccc2Sc2ccc(C(=O)N3CCC4(CC3)OCCO4)cc21	0	6	3	-1	-2	2
Cc1cccc(-n2c(O)c(C=NCCN3CCCCC3)c(=O)[nH]c2=O)c1	0	1	·	2	2	-18
CC(Cc1ccc(O)cc1)NCC(O)c1cc(O)cc(O)c1 (stereo not drawn)	-1	17*	·	13	7	-24
O=c1[nH]c(=O)n(C2CCCCC2)c(O)c1C=Nc1ccc(N2CCOCC2)cc1	0	1	6	-57	81	-1
O=c1[nH]c(=O)n(-c2ccc(Br)cc2)c(O)c1C=NCCN1CCCCC1	-40*	0	·	4	-4	-12
O=c1[nH]c(=S)n(-c2ccc(Cl)cc2)c(O)c1C=Nc1ccc(N2CCOCC2)cc1	-41*	7	-7	-72	-168	45
COc1ccc(CC(C)NCCC(c2ccccc2)c2ccccc2)cc1 (stereo not drawn)	3	-1	·	·	·	·
CC(C)[C@@]1(NC(=O)[C@@H]2C=C3c4cccc5[nH]cc(c45)C[C@H]3N(C)C2)O[C@@]2(O)[C@@H]3CCCN3C(=O)[C@H](Cc3ccccc3)N2C1=O	·	·	5	-35	-134	112*
O=c1[nH]c(=O)n(-c2ccccc2)c(O)c1/C=C/C=Nc1ccccc1	?	58*	-13	46	60*	-313
Cn1cccc1/C=C1\C(=O)NC(=O)N(CCC2=CCCCC2)C1=O	-37*	5	-9	-3	-12	-54
CN1C(=O)/C(=C/c2cccn2-c2ccc3ccccc3c2)C(=O)NC1=S	-3	0	-3	23	11	-6
CCOC(=O)c1cc(CC)sc1/N=C/c1c(O)[nH]c(=S)[nH]c1=O	-29*	-4	-3	34	36	-162
CCCOC(=O)c1c(N)n(Cc2cccs2)c2nc3ccccc3nc12	-2	?	-4	40	108*	-8
SMILES	MEX-5 binding	RanGTP-Impb inh	PKD1 inh	Runt-CBFb FRET	Runt-SMMHC FRET	EBV gp42 block
Cc1ccc(OCCOc2cccc(C=C3C(=O)NC(=O)NC3=O)c2)cc1	-1	2	·	·	·	·
COC(=O)Cn1cc(C=C2C(=O)NC(=O)NC2=O)c2ccccc21	-27*	1	·	·	·	·
CC(C)C[C@H]1C(=O)N2CCCC2[C@]2(O)O[C@](NC(=O)[C@@H]3C=C4c5cccc6[nH]cc(c56)CC4N(C)C3)(C(C)C)C(=O)N12 (stereo partly drawn)	-7	-42	1	-84	-188	97*
COc1ccc(-n2c(O)c(/C(C)=N/Nc3ccccc3)c(=O)[nH]c2=O)cc1	1	2	·	-1	0	-11
CC(C)[C@H]1C(=O)N2CCC[C@H]2[C@]2(O)O[C@](NC(=O)[C@@H]3C=C4c5cccc6[nH]cc(c56)C[C@H]4N(C)C3)(C(C)C)C(=O)N12	·	·	6	-49	-120	112*
Cc1ccc(CN2C3CCCC2CC(NC(=O)Nc2cccc(F)c2)C3)cc1 (stereo not drawn)	-3	-1	7	-40	2	-16
CCOC(=O)[C@@]1(C#N)C(c2ccc(Cl)c(Cl)c2)[C@H](C(N)=O)N2C=C(C(C)=O)C=C[C@H]21 (stereo partly drawn)	-56*	·	-7	2	3	102*
COCCNC(=O)Cn1cc(/C=C2\C(=O)NC(=O)N(c3cccc(C)c3C)C2=O)c2ccccc21	?	3	·	·	·	·
CCCCCn1c(N)c(C(=O)NCCN2CCOCC2)c2nc3ccccc3nc21	0	60*	-8	1	94*	-1
Cc1ccc(-n2c(O)c(/C=C/C=Nc3ccccc3)c(=O)[nH]c2=O)cc1	11	68*	-17	19	66*	-275
CC(C)[C@@]1(NC(=O)[C@@H]2C[C@@H]3c4cccc5[nH]cc(c45)C[C@H]3N(C)C2)O[C@@]2(O)[C@@H]3CCCN3C(=O)[C@H](Cc3ccccc3)N2C1=O	1	-27	2	-26	-61	12
Cc1ccc(N2C(=O)NC(=O)/C(=C\c3ccc([N+](=O)[O-])o3)C2=O)cc1	-68*	-3	18	9	-11	-13
CCOC(=O)[C@]1(C#N)[C@@H]2C=CC(C(N)=O)=CN2[C@@H](C(N)=O)[C@@H]1c1ccc(F)cc1	-6	0	·	0	-3	12
Cc1ccc(N2C(=O)/C(=C/c3ccc(CN(CCC#N)S(C)(=O)=O)o3)C(=O)NC2=S)cc1	-50*	-9	-7	8	-1	-33
Cc1sc2ncnc(N3CCC(C(=O)Nc4ccc(C#N)c(Cl)c4)CC3)c2c1C	5	5	·	·	·	·
O=C(O)C(Cc1cnc[nH]1)NS(=O)(=O)c1ccc(Br)cc1 (stereo not drawn)	-2	3	·	·	·	·
CC1=C[C@@H]2c3cccc4[nH]cc(c34)C[C@H]2N(C)C1	-58*	-21	·	·	·	·
CN1C(=O)/C(=C\N2CCc3ccccc32)C(=O)NC1=S	0	-3	-13	11	-5	90*
NC(=O)Cn1cc(C=C2C(=O)NC(=O)NC2=O)c2ccccc21	-74*	3	·	·	·	·
O=C1NC(=O)C2(Cc3ccccc3N3CCCC32)C(=O)N1c1ccc(Cl)cc1 (stereo not drawn)	0	·	-10	7	8	-6
O=C1N[C@@H](Cc2ccccc2)C(=O)N2[C@H]1C[C@H]1c3ccccc3N(OOSc3ccccc3)[C@H]12	3	-6	·	·	·	·
CCc1nnc(NS(=O)(=O)c2ccc(N=Cc3c(O)n(-c4ccc(Cl)cc4)c(=O)[nH]c3=O)cc2)s1	-28*	-1	-5	-10	-56	4
Cc1cc(/C=C2\C(=O)NC(=O)N(c3cccc(Br)c3)C2=O)c(C)n1C	-28*	?	-2	-32	-155	111*
